Test results from ChEMBL document CHEMBL1240400, “Comparative in vitro activities of nemonoxacin (TG-873870), a novel nonfluorinated quinolone, and other quinolones against clinical isolates” (2010).
In brackets after ≈: the same amount, converted by molar mass.

Tests used:
Type in all cases: functional
[1] = tested on: Streptococcus viridans; assay: Antibacterial activity against Streptococcus viridans by broth dilution method
How it was run: (§1)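 Streptococci were tested by CLSI broth microdilution in Mueller-Hinton broth with 3% lysed horse blood, seeded from a 0.5 McFarland suspension. Incubated overnight at 35°C in ambient air, with quality control strains in each run. MIC taken over a per-agent dilution range.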

[2] = tested on: Pseudomonas aeruginosa; assay: Antibacterial activity against Pseudomonas aeruginosa by broth dilution method
[3] = tested on: Acinetobacter baumannii; assay: Antibacterial activity against Acinetobacter baumannii by broth dilution method
How it was run: (§2)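 Broth microdilution per CLSI in panels spanning a dilution range of each agent. Cation-adjusted Mueller-Hinton broth, final inoculum 5 × 10^5 CFU/ml from a 0.5 McFarland suspension. Incubated overnight at 35°C in ambient air, with quality control strains in each run. MIC reported; values at or below the lowest concentration tested are given as that concentration.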

[4] = tested on: Neisseria gonorrhoeae; assay: Antibacterial activity against moxifloxacin resistant Neisseria gonorrhoeae isolates by broth dilution method
How it was run: (§3)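 Neisseria gonorrhoeae clinical isolates tested by CLSI broth microdilution in Mueller-Hinton broth with 3% lysed horse blood, inoculated from a 0.5 McFarland suspension. Plates were incubated overnight at 35°C in 5% CO2, and the MIC was read as the lowest inhibitory concentration. Quality control strains were included in each run.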

[5] = tested on: Proteus mirabilis; assay: Antibacterial activity against Proteus mirabilis by broth dilution method
[6] = tested on: Enterococcus faecalis; assay: Antibacterial activity against Enterococcus faecalis by broth dilution method
[7] = tested on: Neisseria gonorrhoeae; assay: Antibacterial activity against levofloxacin resistant Neisseria gonorrhoeae isolates by broth dilution method; how it was run: as §3
[8] = tested on: Staphylococcus epidermidis; assay: Antibacterial activity against methicillin resistant coagulase negative Staphylococcus epidermidis by broth dilution method
[9] = tested on: Klebsiella pneumoniae; assay: Antibacterial activity against Klebsiella pneumoniae by broth dilution method; how it was run: as §2
[10] = tested on: Enterococcus faecalis; assay: Antibacterial activity against vancomycin resistant Enterococcus faecalis by broth dilution method
[11] = tested on: Haemophilus influenzae; assay: Antibacterial activity against Haemophilus influenzae by broth dilution method
How it was run: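 Broth microdilution per CLSI using Haemophilus Test Medium broth, seeded from a 0.5 McFarland suspension. Incubated overnight at 35°C in ambient air, with quality control strains in each run. MIC read against a tested dilution range; values at the low limit are given as the lowest concentration.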

[12] = tested on: Staphylococcus aureus; assay: Antibacterial activity against ciprofloxacin and methicillin resistant Staphylococcus aureus by broth dilution method
How it was run: (§4)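 Clinical isolates tested by CLSI broth microdilution in panels holding serial twofold drug dilutions in cation-adjusted Mueller-Hinton broth. Final inoculum 5 × 10^5 CFU/ml was made from a 0.5 McFarland suspension. Plates were incubated overnight at 35°C in ambient air, and the MIC was read as the lowest concentration inhibiting growth. Quality control strains were included in each run.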

[13] = tested on: Citrobacter freundii; assay: Antibacterial activity against Citrobacter freundii by broth dilution method; how it was run: as §2
[14] = tested on: Neisseria gonorrhoeae; assay: Antibacterial activity against ciprofloxacin resistant Neisseria gonorrhoeae isolates by broth dilution method; how it was run: as §3
[15] = tested on: Enterococcus faecium; assay: Antibacterial activity against Enterococcus faecium by broth dilution method; how it was run: as §4
[16] = tested on: Escherichia coli; assay: Antibacterial activity against ciprofloxacin susceptible Escherichia coli by broth dilution method; how it was run: as §2
[17] = tested on: Enterococcus faecium; assay: Antibacterial activity against vancomycin resistant Enterococcus faecium by broth dilution method; how it was run: as §4
[18] = tested on: Streptococcus pneumoniae; assay: Antibacterial activity against Levofloxacin resistant Streptococcus pneumoniae by broth dilution method
How it was run: (§5)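 Streptococcus pneumoniae clinical isolates tested by CLSI broth microdilution. A 0.5 McFarland suspension was diluted into Mueller-Hinton broth with 3% lysed horse blood, then tested against serial drug dilutions. Plates were incubated overnight at 35°C in ambient air, and the MIC was read as the lowest inhibitory concentration. Quality control strains were included in each run.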

[19] = tested on: Escherichia coli; assay: Antibacterial activity against ciprofloxacin resistant Escherichia coli by broth dilution method; how it was run: as §4
[20] = tested on: Staphylococcus aureus; assay: Antibacterial activity against ciprofloxacin susceptible and methicillin resistant Staphylococcus aureus by broth dilution method; how it was run: as §4
[21] = tested on: Staphylococcus; assay: Antibacterial activity against methicillin resistant coagulase negative Staphylococcus by broth dilution method
[22] = tested on: Streptococcus pyogenes; assay: Antibacterial activity against Streptococcus pyogenes by broth dilution method; how it was run: as §1
[23] = tested on: Enterobacter cloacae; assay: Antibacterial activity against Enterobacter cloacae by broth dilution method
[24] = tested on: Streptococcus agalactiae; assay: Antibacterial activity against Streptococcus agalactiae by broth dilution method; how it was run: as §1
[25] = tested on: Staphylococcus aureus; assay: Antibacterial activity against methicillin susceptible Staphylococcus aureus by broth dilution method
[26] = tested on: Streptococcus pneumoniae; assay: Antibacterial activity against Levofloxacin susceptible Streptococcus pneumoniae by broth dilution method; how it was run: as §5

COc1c(N2C[C@@H]3CCCN[C@@H]3C2)c(F)cc2c(=O)c(C(=O)O)cn(C3CC3)c12 [MOXIFLOXACIN]
MIC50 [1]: 0.12 µg/mL (≈ 0.299 µM) | MIC90 [1]: 0.25 µg/mL (≈ 0.623 µM) | MIC50 [2]: > 8 µg/mL | MIC90 [2]: > 8 µg/mL | MIC50 [3]: 1 µg/mL (≈ 2.49 µM) | MIC90 [3]: > 8 µg/mL | MIC [4]: 0.5 µg/mL (≈ 1.25 µM) | MIC50 [5]: 8 µg/mL (≈ 19.9 µM) | MIC90 [5]: > 8 µg/mL | MIC50 [6]: 0.5 µg/mL (≈ 1.25 µM) | MIC90 [6]: > 8 µg/mL | MIC [7]: 1 µg/mL (≈ 2.49 µM) | MIC50 [8]: 0.12 µg/mL (≈ 0.299 µM) | MIC90 [8]: 2 µg/mL (≈ 4.98 µM) | MIC50 [9]: 4 µg/mL (≈ 9.96 µM) | MIC90 [9]: > 8 µg/mL | MIC50 [10]: 0.5 µg/mL (≈ 1.25 µM) | MIC50 [11]: 0.25 µg/mL (≈ 0.623 µM) | MIC90 [11]: > 8 µg/mL | MIC50 [12]: 4 µg/mL (≈ 9.96 µM) | MIC90 [12]: 4 µg/mL (≈ 9.96 µM) | MIC50 [13]: 0.5 µg/mL (≈ 1.25 µM) | MIC90 [13]: 8 µg/mL (≈ 19.9 µM) | MIC [14]: 2 µg/mL (≈ 4.98 µM) | MIC50 [15]: > 8 µg/mL | MIC90 [15]: > 8 µg/mL | MIC50 [16]: 0.5 µg/mL (≈ 1.25 µM) | MIC90 [16]: 1 µg/mL (≈ 2.49 µM) | MIC [17]: 1 µg/mL (≈ 2.49 µM) | MIC [18]: 2 µg/mL (≈ 4.98 µM) | MIC50 [18]: 2 µg/mL (≈ 4.98 µM) | MIC90 [18]: 8 µg/mL (≈ 19.9 µM) | MIC50 [19]: > 8 µg/mL | MIC90 [19]: > 8 µg/mL

COc1c(N2C[C@@H](C)C[C@H](N)C2)ccc2c(=O)c(C(=O)O)cn(C3CC3)c12.O=C(O)CC(O)C(=O)O [NEMONOXACIN MALIC ACID]
MIC50 [1]: 0.12 µg/mL | MIC90 [1]: 0.25 µg/mL | MIC50 [2]: 16 µg/mL | MIC90 [2]: > 16 µg/mL | MIC50 [20]: 0.03 µg/mL | MIC90 [20]: 0.06 µg/mL | MIC50 [3]: 4 µg/mL | MIC90 [3]: > 16 µg/mL | MIC50 [21]: 0.12 µg/mL | MIC90 [21]: 0.5 µg/mL | MIC [4]: 0.25 µg/mL | MIC50 [22]: 0.12 µg/mL | MIC90 [22]: 0.12 µg/mL | MIC50 [23]: 4 µg/mL | MIC90 [23]: > 16 µg/mL | MIC50 [5]: 8 µg/mL | MIC90 [5]: > 16 µg/mL | MIC50 [6]: 0.25 µg/mL | MIC90 [6]: 4 µg/mL | MIC [24]: 0.12 µg/mL | MIC50 [24]: 0.12 µg/mL | MIC90 [24]: 0.25 µg/mL | MIC [7]: 0.25 µg/mL | MIC50 [8]: 0.12 µg/mL | MIC90 [8]: 0.5 µg/mL | MIC50 [9]: 4 µg/mL | MIC90 [9]: > 16 µg/mL | MIC50 [10]: 0.25 µg/mL | MIC90 [10]: 4 µg/mL | MIC50 [11]: 0.12 µg/mL | MIC90 [11]: 4 µg/mL | MIC50 [12]: 1 µg/mL | MIC90 [12]: 1 µg/mL | MIC50 [13]: 0.5 µg/mL | MIC90 [13]: 4 µg/mL | MIC [14]: 0.25 µg/mL | MIC50 [25]: 0.03 µg/mL | MIC90 [25]: 0.12 µg/mL | MIC50 [15]: 4 µg/mL | MIC90 [15]: 8 µg/mL | MIC50 [16]: 1 µg/mL | MIC90 [16]: 2 µg/mL | MIC50 [26]: 0.12 µg/mL | MIC90 [26]: 0.12 µg/mL | MIC50 [17]: 4 µg/mL | MIC90 [17]: 8 µg/mL | MIC50 [18]: 1 µg/mL | MIC90 [18]: 2 µg/mL | MIC50 [19]: > 16 µg/mL | MIC90 [19]: > 16 µg/mL

CN[C@H](CC(C)C)C(=O)N[C@H]1C(=O)N[C@@H](CC(N)=O)C(=O)N[C@H]2C(=O)N[C@H]3C(=O)N[C@H](C(=O)N[C@H](C(=O)O)c4cc(O)cc(O)c4-c4cc3ccc4O)[C@H](O)c3ccc(c(Cl)c3)Oc3cc2cc(c3O[C@@H]2O[C@H](CO)[C@@H](O)[C@H](O)[C@H]2O[C@H]2C[C@](C)(N)[C@H](O)[C@H](C)O2)Oc2ccc(cc2Cl)[C@H]1O [VANCOMYCIN]
MIC [1]: 0.5 µg/mL (≈ 0.345 µM) | MIC50 [1]: 0.5 µg/mL (≈ 0.345 µM) | MIC90 [1]: 1 µg/mL (≈ 0.69 µM) | MIC50 [20]: 1 µg/mL (≈ 0.69 µM) | MIC90 [20]: 1 µg/mL (≈ 0.69 µM) | MIC50 [21]: 2 µg/mL (≈ 1.38 µM) | MIC90 [21]: 2 µg/mL (≈ 1.38 µM) | MIC50 [22]: 0.5 µg/mL (≈ 0.345 µM) | MIC90 [22]: 0.5 µg/mL (≈ 0.345 µM) | MIC50 [6]: 2 µg/mL (≈ 1.38 µM) | MIC90 [6]: > 16 µg/mL | MIC [24]: 0.5 µg/mL (≈ 0.345 µM) | MIC50 [24]: 0.5 µg/mL (≈ 0.345 µM) | MIC90 [24]: 1 µg/mL (≈ 0.69 µM) | MIC50 [8]: 2 µg/mL (≈ 1.38 µM) | MIC90 [8]: 2 µg/mL (≈ 1.38 µM) | MIC50 [10]: 2 µg/mL (≈ 1.38 µM) | MIC90 [10]: > 16 µg/mL | MIC50 [12]: 2 µg/mL (≈ 1.38 µM) | MIC90 [12]: 2 µg/mL (≈ 1.38 µM) | MIC50 [25]: 1 µg/mL (≈ 0.69 µM) | MIC90 [25]: 1 µg/mL (≈ 0.69 µM) | MIC50 [15]: 8 µg/mL (≈ 5.52 µM) | MIC90 [15]: > 16 µg/mL | MIC50 [26]: 0.5 µg/mL (≈ 0.345 µM) | MIC90 [26]: 0.5 µg/mL (≈ 0.345 µM) | MIC50 [17]: 8 µg/mL (≈ 5.52 µM) | MIC90 [17]: > 16 µg/mL | MIC50 [18]: 0.5 µg/mL (≈ 0.345 µM) | MIC90 [18]: 0.5 µg/mL (≈ 0.345 µM)
